In ChEMBL document CHEMBL4251703, “Linker Variation and Structure-Activity Relationship Analyses of Carboxylic Acid-based Small Molecule STAT3 Inhibitors” (ACS Med Chem Lett, 2018):
Values after ≈ are worked out from the molar mass of the structure shown. Blank lines part the entries; values can stand above or below the compound they belong to. Active and inactive are the calls of the source. No cut-off for these calls is given here.

How the values were obtained:
[1] = target: Signal transducer and activator of transcription 3 (Homo sapiens) (UniProt P40763); assay: Inhibition of STAT3 in human MDA-MB-231 cells assessed as reduction in p-STAT3(Y705) level at 10 uM after 1 hr by immunoblot analysis; type: cell-based
[2] = target: Proto-oncogene tyrosine-protein kinase Src (Homo sapiens) (UniProt P12931); assay: Inhibition of SRC phosphorylation in human MDA-MB-231 cells at 5 uM after 24 hrs by immunoblot analysis; type: cell-based
MDA-MB-468 = assay: Cytotoxicity against human MDA-MB-468 cells harboring active STAT3 assessed as decrease in cell viability up to 10 uM after 72 hrs by CyQuant dye based assay; type: functional
Outline: (§1)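 Cells were grown in 96-well format and treated once with 0–10 μM compound for 72 h. Viable cells were quantified by CyQuant proliferation assay and plotted as % viability against concentration. Data are mean ± SD of three independent determinations.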

[3] = target: Tyrosine-protein kinase JAK2 (Homo sapiens) (UniProt O60674); assay: Inhibition of JAK2 phosphorylation in human MDA-MB-231 cells at 5 uM after 24 hrs by immunoblot analysis; type: cell-based
[4] = target: Mitogen-activated protein kinase; ERK1/ERK2 (Homo sapiens) (UniProt P27361+P28482); assay: Inhibition of ERK1/2 phosphorylation in human MDA-MB-231 cells at 5 uM after 24 hrs by immunoblot analysis; type: cell-based
MCF7 = assay: Cytotoxicity against human MCF7 cells assessed as decrease in cell viability up to 10 uM after 72 hrs by CyQuant dye based assay; type: functional; outline: as §1
MDA-MB-231 [5] = assay: Antimigratory activity against human MDA-MB-231 cells at 8 uM after 22 to […] hrs by inverted fluorescence microscope; type: functional, cell-based
Outline: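 Confluent MDA-MB-231 cultures were wounded and treated once with or without 8 μM compound. Migration into the denuded area was followed over 23 h and imaged. Controls received 0.05% DMSO.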

MDA-MB-231 [6] = assay: Anticlonogenic activity against human MDA-MB-231 cells up to 3 uM after 4 hrs by crystal violet staining based assay; type: functional, cell-based
Outline: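 Single-cell cultures of MDA-MB-231 cells were treated once and cultured until large colonies were visible. Colonies were then stained with crystal violet, counted and plotted.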

[7] = target: Signal transducer and activator of transcription 3 (Homo sapiens) (UniProt P40763); assay: Inhibition of STAT3 DNA binding activity in human MDA-MB-468 nuclear extract at 5 uM after 24 hrs by electrophoretic mobility shift assay
Outline: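 MDA-MB-468 cells received 5 μM compound for 3 or 24 h. STAT3 DNA-binding in nuclear extracts of equal total protein was then analysed by EMSA.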

MDA-MB-231 [8] = assay: Cytotoxicity against human MDA-MB-231 cells harboring active STAT3 assessed as decrease in cell viability up to 10 uM after 72 hrs by CyQuant dye based assay; type: functional; outline: as §1
[9] = target: Signal transducer and activator of transcription 3 (Mus musculus) (UniProt P42227); assay: (§2) Inhibition of STAT3 DNA binding activity in mouse NIH/3T3 nuclear extract preincubated for 30 mins followed by [32P]hSIE addition measured after 30 mins by electrophoretic mobility shift assay
Outline: (§3)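 STAT3 DNA-binding was measured by EMSA using nuclear extracts of equal total protein from v-Src-transformed fibroblasts containing activated STAT3. Extracts were preincubated for 30 min with 0–100 μM compound, then incubated with radiolabeled hSIE probe.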

[10] = target: Signal transducer and activator of transcription 3 (Homo sapiens) (UniProt P40763); assay: Inhibition of STAT3 DNA binding activity in human MDA-MB-231 nuclear extract at 10 uM after 24 hrs by electrophoretic mobility shift assay
Outline: (§4)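 MDA-MB-231 breast cancer cells were exposed to 10 μM compound for 1, 3 or 24 h. Nuclear extracts of equal total protein were then assayed for STAT3 DNA-binding by EMSA.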

[11] = target: Signal transducer and activator of transcription 3 (Homo sapiens) (UniProt P40763); assay: Inhibition of STAT3 DNA binding activity in human MDA-MB-231 nuclear extract at 10 uM after 1 hr by electrophoretic mobility shift assay; outline: as §4
[12] = target: Signal transducer and activator of transcription 3 (Homo sapiens) (UniProt P40763); assay: Inhibition of STAT3 DNA binding activity in human MDA-MB-231 nuclear extract at 10 uM after 3 hrs by electrophoretic mobility shift assay; outline: as §4
[13] = target: Signal transducer and activator of transcription 3 (Mus musculus, UniProt P42227); assay: as §2; outline: as §3
[14] = Apparent permeability of the compound from apical to basolateral side in human Caco2 cells; type: ADME, cell-based; conditions: Caco-2
[15] = Half life in mouse liver microsomes; type: ADME, microsome
[16] = Half life in human liver microsomes; type: ADME, microsome
[17] = target: Signal transducer and activator of transcription 3 (Homo sapiens) (UniProt P40763); assay: Inhibition of STAT3 in human MDA-MB-468 cells assessed as reduction in p-STAT3(Y705) level at 5 uM after 1 to 24 hrs by immunoblot analysis; type: cell-based
[18] = target: Signal transducer and activator of transcription 3 (Homo sapiens) (UniProt P40763); assay: Inhibition of STAT3 in human MDA-MB-231 cells assessed as reduction in p-STAT3(Y705) level at 5 uM after 1 to 24 hrs by immunoblot analysis; type: cell-based
[19] = Solubility of the compound in simulated intestinal fluid at pH 6.8; type: physicochemical
Outline: (§5)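 Aqueous solubility was determined in pH 7.4 PBS and in pH 6.8 buffered simulated intestinal fluid, reported in μg/mL.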

[20] = Solubility of the compound in PBS at pH 7.4; type: physicochemical; outline: as §5

Chain of Signal transducer and activator of transcription 3 (Homo sapiens) (P40763 whole entry): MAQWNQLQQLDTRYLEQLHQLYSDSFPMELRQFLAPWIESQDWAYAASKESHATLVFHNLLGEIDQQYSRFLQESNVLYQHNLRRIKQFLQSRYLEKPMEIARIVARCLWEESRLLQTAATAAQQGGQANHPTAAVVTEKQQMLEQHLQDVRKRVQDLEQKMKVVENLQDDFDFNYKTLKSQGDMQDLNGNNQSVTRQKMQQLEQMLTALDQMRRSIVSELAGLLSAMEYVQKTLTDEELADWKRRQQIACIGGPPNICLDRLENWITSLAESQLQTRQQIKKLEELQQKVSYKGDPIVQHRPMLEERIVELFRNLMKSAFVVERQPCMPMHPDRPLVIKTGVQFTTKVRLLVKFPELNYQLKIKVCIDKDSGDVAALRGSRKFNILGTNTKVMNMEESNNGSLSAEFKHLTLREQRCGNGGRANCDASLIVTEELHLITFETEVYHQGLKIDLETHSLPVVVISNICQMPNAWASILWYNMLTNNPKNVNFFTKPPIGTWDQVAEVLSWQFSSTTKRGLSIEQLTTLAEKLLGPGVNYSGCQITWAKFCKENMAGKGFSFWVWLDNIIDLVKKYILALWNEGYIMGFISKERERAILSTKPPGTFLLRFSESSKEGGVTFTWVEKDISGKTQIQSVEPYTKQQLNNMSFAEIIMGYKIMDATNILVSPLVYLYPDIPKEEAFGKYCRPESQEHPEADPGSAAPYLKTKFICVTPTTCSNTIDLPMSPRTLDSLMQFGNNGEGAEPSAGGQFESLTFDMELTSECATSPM
Chain of Signal transducer and activator of transcription 3 (P42227 whole entry): as the sequence (P40763 whole entry) above, with E760D counted along it
Chain of Signal transducer and activator of transcription 3 (Mus musculus) (P42227 whole entry): as the sequence (P40763 whole entry) above, with E760D counted along it
Chain of Mitogen-activated protein kinase; ERK1/ERK2 (Homo sapiens) (P27361 whole entry, looked up): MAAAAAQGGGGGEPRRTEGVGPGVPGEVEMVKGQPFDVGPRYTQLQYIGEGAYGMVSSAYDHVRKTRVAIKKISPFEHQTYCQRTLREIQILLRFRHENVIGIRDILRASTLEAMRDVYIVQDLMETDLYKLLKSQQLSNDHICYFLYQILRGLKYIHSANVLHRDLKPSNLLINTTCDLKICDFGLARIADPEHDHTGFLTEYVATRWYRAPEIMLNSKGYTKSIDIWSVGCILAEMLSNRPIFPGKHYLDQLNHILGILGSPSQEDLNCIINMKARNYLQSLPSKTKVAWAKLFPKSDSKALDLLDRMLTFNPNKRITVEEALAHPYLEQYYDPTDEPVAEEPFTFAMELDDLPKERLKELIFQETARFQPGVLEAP
Chain of Mitogen-activated protein kinase; ERK1/ERK2 (Homo sapiens) (P28482 whole entry, looked up): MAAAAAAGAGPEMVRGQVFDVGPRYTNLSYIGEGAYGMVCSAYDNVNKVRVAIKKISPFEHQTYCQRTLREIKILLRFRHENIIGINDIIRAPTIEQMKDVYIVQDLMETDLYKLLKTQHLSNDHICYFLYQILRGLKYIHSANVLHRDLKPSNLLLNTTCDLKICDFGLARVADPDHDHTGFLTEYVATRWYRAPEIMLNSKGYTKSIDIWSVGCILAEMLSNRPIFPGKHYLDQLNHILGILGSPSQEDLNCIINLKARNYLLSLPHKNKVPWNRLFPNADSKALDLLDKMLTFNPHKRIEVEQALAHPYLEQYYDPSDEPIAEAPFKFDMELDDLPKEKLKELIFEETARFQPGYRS
Chain of Tyrosine-protein kinase JAK2 (Homo sapiens) (O60674 whole entry): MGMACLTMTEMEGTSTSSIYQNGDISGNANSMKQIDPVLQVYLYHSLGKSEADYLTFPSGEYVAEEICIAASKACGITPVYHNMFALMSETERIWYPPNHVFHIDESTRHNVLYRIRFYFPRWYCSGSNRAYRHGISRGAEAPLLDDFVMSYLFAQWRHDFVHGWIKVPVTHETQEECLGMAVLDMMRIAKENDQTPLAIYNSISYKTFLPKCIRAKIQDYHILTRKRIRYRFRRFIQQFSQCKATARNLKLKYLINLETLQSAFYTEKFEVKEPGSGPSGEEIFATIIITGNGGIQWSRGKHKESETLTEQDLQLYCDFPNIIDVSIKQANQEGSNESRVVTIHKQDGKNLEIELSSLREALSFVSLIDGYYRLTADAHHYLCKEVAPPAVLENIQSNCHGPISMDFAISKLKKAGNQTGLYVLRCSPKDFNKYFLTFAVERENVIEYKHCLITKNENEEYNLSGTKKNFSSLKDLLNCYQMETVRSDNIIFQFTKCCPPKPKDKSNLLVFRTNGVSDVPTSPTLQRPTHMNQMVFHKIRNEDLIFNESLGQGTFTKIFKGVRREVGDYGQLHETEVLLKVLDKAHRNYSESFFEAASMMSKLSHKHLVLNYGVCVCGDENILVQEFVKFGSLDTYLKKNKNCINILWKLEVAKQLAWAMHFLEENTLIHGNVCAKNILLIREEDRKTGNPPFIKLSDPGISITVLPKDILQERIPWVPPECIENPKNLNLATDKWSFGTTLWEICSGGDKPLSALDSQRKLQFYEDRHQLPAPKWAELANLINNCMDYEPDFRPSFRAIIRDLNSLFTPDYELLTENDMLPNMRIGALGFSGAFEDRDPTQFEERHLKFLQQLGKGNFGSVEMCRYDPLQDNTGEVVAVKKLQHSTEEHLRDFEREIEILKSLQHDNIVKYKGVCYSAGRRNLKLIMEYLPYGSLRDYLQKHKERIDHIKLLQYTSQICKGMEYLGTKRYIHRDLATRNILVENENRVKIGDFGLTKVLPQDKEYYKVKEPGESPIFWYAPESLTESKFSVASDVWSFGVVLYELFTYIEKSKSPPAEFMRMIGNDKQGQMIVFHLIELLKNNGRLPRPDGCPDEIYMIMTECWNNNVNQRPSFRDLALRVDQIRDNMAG
Chain of Proto-oncogene tyrosine-protein kinase Src (Homo sapiens) (P12931 2-536 limits assumed): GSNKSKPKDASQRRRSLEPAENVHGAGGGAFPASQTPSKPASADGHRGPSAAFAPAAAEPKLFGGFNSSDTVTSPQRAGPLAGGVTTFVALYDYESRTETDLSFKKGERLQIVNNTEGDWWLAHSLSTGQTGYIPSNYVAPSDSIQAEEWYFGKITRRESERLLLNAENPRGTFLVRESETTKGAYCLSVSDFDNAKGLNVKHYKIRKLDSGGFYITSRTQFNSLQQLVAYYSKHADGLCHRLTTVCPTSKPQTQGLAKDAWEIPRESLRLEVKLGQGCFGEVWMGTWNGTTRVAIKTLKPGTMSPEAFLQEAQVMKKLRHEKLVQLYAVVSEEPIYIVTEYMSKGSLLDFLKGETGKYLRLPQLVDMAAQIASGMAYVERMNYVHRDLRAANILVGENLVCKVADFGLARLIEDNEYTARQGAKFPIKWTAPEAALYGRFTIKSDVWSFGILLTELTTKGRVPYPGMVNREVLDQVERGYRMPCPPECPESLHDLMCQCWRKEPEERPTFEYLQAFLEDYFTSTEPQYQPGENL

SMILES: C[C@H](C(=O)N(Cc1ccc(C2CCCCC2)cc1)c1ccc(C(=O)O)cc1Cl)N(C)S(=O)(=O)c1c(F)c(F)c(F)c(F)c1F
inhibition [1]: Active
inhibition [2]: inactive
Activity (MDA-MB-468): Active
inhibition [3]: inactive
inhibition [4]: inactive
Activity (MCF7): inactive
Activity (MDA-MB-231 [5]): Active
Activity (MDA-MB-231 [6]): Active
inhibition [7]: Active
Activity (MDA-MB-231 [8]): Active

SMILES: C[C@@H](C(=O)N(Cc1ccc(C2CCCCC2)cc1)c1ccc(C(=O)O)c(O)c1)N(C)S(=O)(=O)c1c(F)c(F)c(F)c(F)c1F
inhibition [10]: Active
inhibition [11]: inactive
inhibition [12]: Active

SMILES: C[C@@H](C(=O)N(Cc1ccc(C2CCCCC2)cc1)c1ccc(C(=O)NO)c(O)c1)N(C)S(=O)(=O)c1c(F)c(F)c(F)c(F)c1F
IC50 [13]: 6.8 µM

SMILES: O=C(O)c1ccc(N(Cc2ccc(C3CCCCC3)cc2)C(=O)[C@@H]2CCCN2S(=O)(=O)c2c(F)c(F)c(F)c(F)c2F)c(F)c1
Papp A→B [14]: 0.1 ×10⁻⁶ cm/s
half-life [15]: 26 min
half-life [16]: 54 min

SMILES: O=C(O)c1ccc(N(Cc2ccc(C3CCCCC3)cc2)C(=O)[C@H]2CCCN2S(=O)(=O)c2c(F)c(F)c(F)c(F)c2F)cc1O
inhibition [17]: Active
Activity (MDA-MB-468): Active
p-STAT3(Y705) reduction (qualitative call) [18]: Active
Activity (MCF7): inactive
Activity (MDA-MB-231 [8]): Active

SMILES: O=C(O)c1ccc(N(Cc2ccc(C3CCCCC3)cc2)C(=O)[C@H]2CCCN2S(=O)(=O)c2c(F)c(F)c(F)c(F)c2F)c(F)c1
inhibition [17]: Active
p-STAT3(Y705) reduction (qualitative call) [18]: Active

SMILES: CN(CC(=O)N(Cc1ccc(C2CCCCC2)cc1)c1ccc(C(=O)O)c(O)c1)S(=O)(=O)c1cc(F)cc(F)c1
IC50 [13]: > 26 µM

SMILES: CN(CC(=O)N(Cc1ccc(C2CCCCC2)cc1)c1ccc(C(=O)O)c(O)c1)S(=O)(=O)c1cc(F)ccc1F
IC50 [13]: > 26 µM

SMILES: CN(CC(=O)N(Cc1ccc(C2CCCCC2)cc1)c1ccc(C(=O)O)cc1Cl)S(=O)(=O)c1c(F)c(F)c(F)c(F)c1F
inhibition [1]: Active
IC50 [13]: 8.6 to 14.4 µM
Activity (MDA-MB-468): Active
Activity (MCF7): inactive
Activity (MDA-MB-231 [5]): Active
Activity (MDA-MB-231 [6]): Active
Activity (MDA-MB-231 [8]): Active

SMILES: CN(CC(=O)N(Cc1ccc(C2CCCCC2)cc1)c1ccc(C(=O)O)c(O)c1)S(=O)(=O)c1ccc(F)c(F)c1F
IC50 [13]: > 26 µM

SMILES: O=C([O-])c1ccc(N(Cc2ccc(C3CCOCC3)cc2)C(=O)[C@H]2CCCN2S(=O)(=O)c2c(F)c(F)c(F)c(F)c2F)cc1O.[Na+]
solubility [19]: 117 µg/mL
Papp A→B [14]: 0.2 ×10⁻⁶ cm/s
solubility [20]: 123 µg/mL

SMILES: CN(CC(=O)N(Cc1ccc(C2CCCCC2)cc1)c1ccc(C(=O)O)c(O)c1)C(=O)c1c(F)c(F)c(F)c(F)c1F
inhibition [9]: inactive

SMILES: CN(CC(=O)N(Cc1ccc(C2CCCCC2)cc1)c1ccc(C(=O)O)[n+]([O-])c1)S(=O)(=O)c1c(F)c(F)c(F)c(F)c1F
inhibition [9]: inactive

The next lines start with results.

inhibition [1]: Active
inhibition [9]: inactive
SMILES: Cc1cc(C(=O)O)ccc1N(Cc1ccc(C2CCCCC2)cc1)C(=O)CN(C)S(=O)(=O)c1c(F)c(F)c(F)c(F)c1F
Activity (MDA-MB-468): Active
Activity (MCF7): inactive
Activity (MDA-MB-231 [5]): Active
Activity (MDA-MB-231 [6]): Active
Activity (MDA-MB-231 [8]): Active

IC50 [13]: > 26 µM
SMILES: CN(CC(=O)N(Cc1ccc(C2CCCCC2)cc1)c1ccc(C(=O)O)c(O)c1)S(=O)(=O)c1cccnc1

IC50 [13]: 8.6 to 14.4 µM
SMILES: CN(CC(=O)N(Cc1ccc(C2CCCCC2)cc1)c1ccc(C(=O)O)c(Cl)c1)S(=O)(=O)c1c(F)c(F)c(F)c(F)c1F

solubility [19]: 14 µg/mL (≈ 22.9 µM)
half-life [15]: ≥ 17 min
half-life [16]: ≥ 17 min
solubility [20]: 7.6 µg/mL (≈ 12.4 µM)
SMILES: CN(CC(=O)N(Cc1ccc(C2CCCCC2)cc1)c1ccc(C(=O)O)cc1)S(=O)(=O)c1c(F)c(F)c(F)c(F)c1F

inhibition [9]: inactive
SMILES: CN(CC(=O)N(Cc1ccc(C2CCOCC2)cc1)c1ccc(C(=O)O)c(O)c1)S(=O)(=O)c1c(F)c(F)c(F)c(F)c1F

inhibition [9]: Active
SMILES: CN([C@H](CO)C(=O)N(Cc1ccc(C2CCCCC2)cc1)c1ccc(C(=O)O)cc1)S(=O)(=O)c1c(F)c(F)c(F)c(F)c1F
